Results: ChEMBL document CHEMBL4513216, “Probing the Open Global Health Chemical Diversity Library for Multistage-Active Starting Points for Next-Generation Antimalarials” (ACS Infect Dis, 2020)

Test: Toxicity liver stage against HepG2, at 10uM
Format: cell-based
Parameters: test concentration 10 uM, cell line HepG2-A16-CD81EGFP
Conditions: human, HepG2-A16-CD81EGFP cells; read-out: INHIBITION
Summary of the method: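 Uninfected HepG2-A16-CD81EGFP cells, 3 × 10^3 per well, 1536-well, plated on prespotted compound at 10 μM final, parasite-free screening media added to match infected plates; puromycin 10 μM positive, DMSO 0.5% negative; run in parallel with 48 h PbLuc assay at 37 °C, 5% CO2; viability by CellTiter-Glo luminescence, normalized to controls.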

| SMILES | cytotoxicity at 10 µM [%] |
| --- | --- |
| CCCn1nnnc1COc1cc(OC)ccc1C(=O)OC | -2.04 |
| O=C(NC[C@H]1OC[C@@H](NC2CCC2)[C@@H]1O)c1cccs1 | 1.76 |
| c1ccc(-c2nnc([C@H]3CCN(C4CCOCC4)C3)o2)cc1 | -1.05 |
| CCC1CN(CC(=O)NCCN2CCCC2)c2ccccc2S1 (stereo unspecified) | -13.1 |
| COCCNC(=O)c1cccnc1Sc1cc(OC)ccc1OC | 0.734 |
| Cc1ccc(-c2nnc(CN3CCN(c4ccccn4)CC3)o2)cc1 | -5.34 |
| CN1CC[C@H](N(C)Cc2ccccc2)C[C@H](O)C1 | -0.895 |
| CCOc1nn(CC)cc1-c1nnc(SCc2ccccn2)n1C | -2.95 |
| O=S(=O)(NCC(O)c1cccs1)c1ccccc1Cl (stereo unspecified) | -67 |
| COc1ccc(F)cc1S(=O)(=O)N1CCN(CCn2ccnc2)CC1 | -7.72 |
| Cc1ccnc(OC[C@]23COC[C@H]2CN(C(=O)c2ncccn2)C3)n1 | -3.18 |
| CCOCC1CN(C(=O)c2ccco2)Cc2cnn(C)c21 (stereo unspecified) | 6.14 |
| Cc1ccc(N2CCc3ncc(CNc4ccccn4)n3CC2)nn1 | 5.41 |
| Cn1cc(CN2CC3(CCN(Cc4ccsc4)C3)C2)cn1 | -0.182 |
| CCS(=O)(=O)N1CC[C@H]2O[C@H](c3nc(C)no3)CC[C@H]21 | 6.73 |
| O=C(O)c1nnn(-c2ccc(C(F)(F)F)cc2)c1-c1ccncc1 | 7.33 |
| CCOCCCNC(=O)CN(c1ccc(C)c(C)c1)S(C)(=O)=O | 7.74 |
| CCCOC1Sc2nnc(C)n2N=C1c1ccccc1 (stereo unspecified) | 1.57 |
| COc1ccc(C2=Nn3c(CCCN)nnc3-c3ccccc3C2)cc1 | 3.07 |
| O[C@@H]1C[C@H]2CN(Cc3ccccc3)[C@H](Cc3ccccc3)CN2C1 | -0.658 |
| Cc1cccc(CNC(=O)CC2CCN(Cc3ccccn3)CC2)n1 | 10.1 |
| Cn1nc(C2CC2)cc1C(=O)N1CCC(c2nnsc2S(C)(=O)=O)CC1 | -0.81 |
| CCN1CCCC1CNCc1cc2cc(OC)c(OC)cc2[nH]c1=O (stereo unspecified) | 2.63 |

| SMILES | cytotoxicity at 10 µM [%] |
| --- | --- |
| Cc1ccc(N2CCOC(C)(C(=O)N(C)C)C2)nn1 (stereo unspecified) | -4.43 |
| COc1ncc(CN(C)C2CCN(C(C)C)CC2)cn1 | 5.15 |
| O=C(NCc1ccccn1)c1cnc(C2CCCN2)cn1 (stereo unspecified) | 3.62 |
| COc1ccccc1-c1ccccc1CC1(C(=O)O)CCNCC1 | -0.782 |
| Cc1cc(C2CCCCN2C(=O)c2cccn2C)nc2nccn12 (stereo unspecified) | -17.6 |
| Cc1cc(C(N)=O)nc(C2(C)CCCN2Cc2cnn(C)c2)n1 (stereo unspecified) | -23.6 |
| CNc1cc(C2CCCN(Cc3ccccc3OCC(=O)O)C2)ccn1 (stereo unspecified) | -24.8 |
| CNCC(=O)N1CCCCC1c1nccc(C)n1 (stereo unspecified) | -15.4 |
| CC(=O)N1CCN(c2cc(CCNC(=O)C(C)C)nc(C3CC3)n2)CC1 | -21.3 |
| O=C(c1ccc(=O)[nH]n1)N1CCCC1C1CCCC1 (stereo unspecified) | -7.09 |
| CC1CS(=O)(=O)CCN1Cc1ccccc1OCC(F)(F)F (stereo unspecified) | -4.86 |
| CC(C)n1nc2c(cc1=O)CN(CC1CCCCO1)CC2 (stereo unspecified) | 14.5 |
| CCc1nnc(CN2CCc3ccc(S(N)(=O)=O)cc32)o1 | 1.41 |
| Cc1cc(S(=O)(=O)N2CCOCC2C#N)ccc1F (stereo unspecified) | 57.3 |
| O=C(NCCNc1ccccn1)NC1CCCC1 | -5.81 |
| COCc1nc(C(=O)OCC2CCN(c3ccccc3)C2)cs1 (stereo unspecified) | -1.31 |
| Cc1cccc(OC(C)C(=O)NCC2(N(C)C)CCCC2)c1 (stereo unspecified) | -13.4 |
| O=C(NCCN1CCOCC1)N(CCCO)C1CCCc2ccccc21 (stereo unspecified) | -9.69 |
| O=C(NCCCOCc1ccco1)c1cccnc1N1CCOCC1 | -8.5 |
| COCCCNC(=O)Nc1cccc2ncccc12 | -4.84 |
| NC(=O)CCn1ccc(NC(=O)C2(c3ccc(F)cc3)CCC2)n1 | -1.03 |
| CC(=O)NCCCSCCOc1cccc(C#N)c1 | 11.4 |
| COc1c(C)cnc(CN(C)C(=O)c2cccc(NC(N)=O)c2)c1C | -8.94 |

| SMILES | cytotoxicity at 10 µM [%] |
| --- | --- |
| COc1cccc(F)c1C(C)NC(=O)NCc1cc(C(C)C)no1 (stereo unspecified) | 4.25 |
| CNS(=O)(=O)c1ccc(CNC(=O)N(C)CC(C)C)cc1 | 1.08 |
| CC(C)C(Sc1cccs1)C(=O)NCc1cccnc1 (stereo unspecified) | -5.15 |
| COc1ccccc1CN(CC1CCCO1)C(=O)c1csnn1 (stereo unspecified) | -0.636 |
| CNC(=O)c1ccc(S(=O)(=O)NCCc2ccccn2)cc1 | -14.3 |
| c1ccc2sc(NCC3(N4CCOCC4)CCSC3)nc2c1 (stereo unspecified) | 0.375 |
| O=C(c1c(F)cc(Br)cc1F)N1CCc2cnccc21 | -10.1 |
| CCc1noc(CN(CC(=O)N2CCCCC2)c2cccc(C)c2)n1 | -6.61 |
| CCc1nc(CNc2ccc(F)c(F)c2)no1 | 5.49 |
| O=C(NC1CC1)[C@@H]1CCO[C@@H]2CCN(Cc3ccco3)C[C@H]21 | -86.6 |
| CC(C)Nc1ncnc2c1CCN(C(=O)CC1CCCC1)CC2 | -81.5 |
| CC(=O)N1CC[C@H]2OCC[C@@H](C(=O)NCc3ccco3)[C@@H]2C1 | -77.4 |
| Cc1cc(NC(C)c2n[nH]c(C)n2)n2nc(C)c(C)c2n1 (stereo unspecified) | -11.4 |
| Cc1cccc(CC(=O)N2CCCC(N(C)CCCN(C)C)C2)c1 (stereo unspecified) | -0.655 |
| COc1cc(CN2CCCC(Nc3cccc(F)c3)C2)cc(Cl)c1O (stereo unspecified) | -0.476 |
| CC(CO)CN(Cc1ccccc1)Cc1cnc2ccccc2n1 (stereo unspecified) | 6.6 |
| Cc1ccc(C(=O)N2CC(Oc3ccccc3C)C2)s1 | 17.1 |
| COc1ccc(F)c(-c2nccn2CCN2CCCC2)c1 | -11.8 |
| Cc1ccccc1N1CCN(C(=O)Cc2ccc3c(c2)OCO3)CC1=O | 6.17 |
| CCc1nccn1CCCNC(=O)CN1CCN(c2ncccn2)CC1 | -7.54 |
| CSc1ccc(CN(CCO)C(=O)CCNC(C)=O)cc1 | 5.42 |
| CCC[C@H]1CN(C2CCOCC2)C[C@@H]1NC(=O)CCn1ccnc1C | 5.78 |
| CC(c1nccs1)N(C)C(=O)c1cc(CN(C)Cc2ccccc2)on1 (stereo unspecified) | 12.2 |

| SMILES | cytotoxicity at 10 µM [%] |
| --- | --- |
| Cc1nc2c(c(NCC(c3cccnc3)N3CCOCC3)n1)CCNC2 (stereo unspecified) | -11.1 |
| Cn1cc(Cl)cc1C(=O)N1CCC2(CCCN(CC3CC3)C2=O)C1 (stereo unspecified) | 1.96 |
| CC(C)=CCN1C[C@@H]2CN(C(=O)c3cnccc3C)C[C@]2(C(=O)O)C1 | 2.85 |
| CCc1nnc(CN2CCC3(CC2)Nc2ccccc2NC3=O)o1 | -6.96 |
| Cc1cc(C(F)(F)F)cc(=O)n1CCn1cc(Cl)cn1 | 0.382 |
| CC(C)(C)N1CC(C(=O)N2CC(Oc3ccc(F)cc3)C2)CC1=O (stereo unspecified) | 1.88 |
| c1ccc(C2CCCN(Cc3cc4n(n3)CCNC4)CC2)cc1 (stereo unspecified) | 1.9 |
| Cc1ccc(OCC2CCCN(C(=O)Cn3ccccc3=O)C2)cc1 (stereo unspecified) | 0.55 |
| Cn1nccc1C(=O)N1CCC(n2cc(-c3ccsc3)nn2)CC1 | -3.44 |
| COCCN1CCCC(c2nc3c([nH]2)CC(C)(C)CNC3=O)C1 (stereo unspecified) | -11.6 |
| Cc1cccnc1NCCNC(=O)[C@H]1CNC[C@@H](C(=O)N2CCCC2)C1 | -11.3 |
| COc1ncccc1C(=O)NCC(C)Oc1cccnc1 (stereo unspecified) | -8.45 |
| COCCN(C)C(=O)Cn1cccc(OC)c1=O | -14.8 |
| O=C(c1ccsc1)N1C[C@@H](CN2CCCC2)[C@@H](CO)C1 | 15.2 |
| COc1ccccc1OCc1cc(C(=O)N2CC=CC2C(C)C)n[nH]1 (stereo unspecified) | -2.72 |
| Cc1cccc(CN2CCc3c(nc(N4CCCCC4C)[nH]c3=O)C2)n1 (stereo unspecified) | -0.336 |
| Cc1cc(C(=O)N2CCCC(C)C2)ccc1NCc1nc(C(C)C)no1 (stereo unspecified) | -9.84 |
| CNC(=O)c1ccc(C(=O)N2CCCC(n3ccnc3)C2)cn1 (stereo unspecified) | -8.89 |
| CCCOCC(=O)NS(=O)(=O)c1ccc2c(c1)OCCO2 | -6.46 |
| CSc1nccn1-c1cccc(C(=O)NCC(F)(F)F)c1 | -0.312 |
| Cc1noc(Cl)c1CC(=O)N1CCC(Nc2cccnn2)CC1 | -4.72 |
| CCn1cc(NC(=O)C2CCN(Cc3noc(C4CC4)n3)CC2)cn1 | -1.41 |
| CCc1noc(CN2CCCC(Cn3nc(C)nc3C)C2)n1 (stereo unspecified) | -6.31 |

| SMILES | cytotoxicity at 10 µM [%] |
| --- | --- |
| Cc1cnn(CCNCC(=O)NCc2ccccc2)c1 | -4.25 |
| CC(NC(=O)NCC1(N2CCCCC2)CCCCC1)c1nncn1C (stereo unspecified) | -9.78 |
| O=C(c1cnc(-c2cccs2)s1)N1CCCN2CCCC2C1 (stereo unspecified) | -13.9 |
| Cn1cc([C@@H]2CN(S(=O)(=O)c3ccccc3F)C[C@H]2N)c2ccncc21 | 6.13 |
| CC(=O)NC1CCN(c2cnc(C3CCNCC3)cn2)CC1 | 8 |
| CN(C)CCN(Cc1ccccn1)Cc1ccnn1C1CCCCO1 (stereo unspecified) | 1.6 |
| Cc1c[nH]nc1C1CCCN1Cc1nccn1C (stereo unspecified) | -3.34 |
| CN1CCC2(CC1)CN(C(=O)c1cnccn1)Cc1ccccc12 | -82.2 |
| Cc1nc(CO[C@H]2CN(Cc3cccs3)[C@@H]3COC[C@H]23)cs1 | -2.19 |
| CCc1nc2ccccc2c(=O)n1CC1(O)CCN(C(=O)C2CC2)CC1 | -18.3 |
| NCCc1c(-c2ccccc2)[nH][nH]c1=O | 5.95 |
| Cc1cnc(N2CC[C@@H]3O[C@@H](COCC(=O)N(C)C)CC[C@@H]32)nc1 | 0.0508 |
| CN1CCN(CCO)C(=O)C12CCN(Cc1ccsc1)CC2 | 3.66 |
| CN1CCCc2cc(-c3cncn3CC(=O)NC(C)(C)C)ccc21 | -28.9 |
| Cc1cccc(CN2CC[C@@H]3[C@@H](CO[C@H]3CNc3ncccn3)C2)n1 | -5.55 |
| CCn1ncc2c1CN(C(=O)Cc1ccccn1)CC2COC (stereo unspecified) | -70.7 |
| Cc1oncc1C(=O)N1CC[C@H]2[C@@H]1CCC(=O)N2c1cccnc1 | -76.3 |
| O=S(=O)(C1CC1)N1CC[C@]2(C[C@@H](Oc3ncccc3F)CO2)C1 | -74.1 |
| Cc1cc(C(=O)N2C[C@@H]3CC[C@H]2CN(C)C3)ccc1Cl | -8.23 |
